# Test results published in ChEMBL document CHEMBL1144720, “Diarylheptanoids and a monoterpenoid from the rhizomes of Zingiber officinale: antioxidant and cytoprotective properties” (J Nat Prod, 2008).
# Activity calls are given as the source filed them. The calls are words filed in the database; no cut-off is given here.
# Key:
# Hepatocyte [1] = assay: Cytotoxicity against rat hepatocytes upto 100 uM after 48 hrs; format: cell-based
# Procedure, shortened: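 Primary cultured rat hepatocytes incubated with compounds up to 100 µM for 48 h to check cytotoxicity.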
# KB = assay: Cytotoxicity against human KB cells after 3 to 5 days by MTT assay; format: functional, cell-based
# Liver [2] = assay: Antioxidant activity in BALB/c mouse liver microsomes assessed as complete inhibition of free radical-induced lipid peroxidation at 40 uM after 60 mins; format: functional; conditions: Microsome
# Procedure, shortened: (§1)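 Mouse liver microsomes subjected to free radical-induced lipid peroxidation; formation of lipid peroxides measured with compounds over a concentration range, IC50 derived; mean ± SEM, n = 4.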
# Liver [3] = assay: Antioxidant activity in BALB/c mouse liver microsomes assessed as inhibition of free radical-induced lipid peroxidation after 60 mins; format: functional, Microsome; conditions: 1 h; procedure, shortened: as §1
# [4] = Antioxidant activity assessed as superoxide radical anion scavenging activity; format: functional
# Procedure, shortened: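 In vitro superoxide scavenging: superoxide generated by phenazine methosulfate–NADH system, detected as reduced nitroblue tetrazolium absorbance at 560 nm; dose–response used to derive IC50.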
# Hepatocyte [5] = assay: Antioxidant activity against tert-butyl hydroperoxide-induced oxidative stress in Sprague-Dawley rat hepatocytes at 100 uM after 24 hrs by lactate dehydrogenase assay; format: functional, cell-based
# Procedure, shortened: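 Primary rat hepatocyte cultures pretreated with compounds for 24 h, compounds removed, then exposed to tert-butyl hydroperoxide; cell damage read as lactate dehydrogenase leakage into culture medium; mean ± SEM, n = 4.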
# Liver [6] = assay: Antioxidant activity in BALB/c mouse liver microsomes assessed as complete inhibition of free radical-induced lipid peroxidation at 20 uM after 60 mins; format: functional; conditions: Microsome; procedure, shortened: as §1
Compound,Activity (Hepatocyte [1]),Activity (KB),Activity (Liver [2]),IC50 (Liver [3]) [µM],IC50 [4] [µM],Activity (Hepatocyte [5]),Activity (Liver [6])
COc1cc(CCC(O)CC(=O)CCc2cc(O)c(O)c(OC)c2)ccc1O (stereo not given),Non-toxic,Not toxic,–,–,–,–,–
COc1cc([C@@H]2C[C@H](O)C[C@H](CCc3ccc(O)cc3)O2)cc(O)c1O,–,–,Active,27.9,48.1,Active,–
COc1cc(CCC(=O)CC(O)CCc2cc(O)c(O)c(OC)c2)ccc1O (stereo not given),Non-toxic,Not toxic,–,–,–,–,–
COc1cc([C@@H]2C[C@@H](O)C[C@H](CCc3ccc(O)c(O)c3)O2)cc(O)c1O,Non-toxic,Not toxic,Active,21.9,39.9,Active,–
COc1cc(CCC(=O)CC(O)CCc2ccc(O)c(O)c2)ccc1O (stereo not given),Non-toxic,Not toxic,–,17.1,36.4,Active,Active
